Assay outcomes deposited in PubChem by several laboratories.
Yeast superoxide: lowers age-related superoxide in aged yeast cells; S. cerevisiae aged cells, superoxide DHE fluorescence; active compounds read low; AID 2690; actives 0.18% (n = 330,000); superoxide response (% of plate mean), % at 10 µM;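 active means superoxide response under a set limit, about three screen SD below normal, cut at about 65% in these data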;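 further: yeast aged for seven days with compound at 30 °C before DHE staining; 100% = average MFI of all compound-treated wells on the plate with controls excluded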
SR-BI uptake up: activators of SR-BI mediated HDL lipid uptake. activation, % at 12.5 µM. CHO ldlA[mSR-BI] cells, DiI-HDL uptake fluorescence, 3 h; 100 = double the neutral-control signal. actives 0.096% (n = 320,000). AID 504775;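 active means mean replicate activation of at least 60% and every replicate at or above 60%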;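 further: 0% = median plate neutral-control signal and 100% = twice that signal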
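Test system: SR-BI-overexpressing, LDLR-lacking CHO cells. Measured by: DiI fluorescence, bottom read. Medium: Ham's F12 with 0.5% BSA, HEPES 25 mM, pH 7.4. Timing: 3 h uptake period with compound, 37 °C.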
SR-BI HDL uptake: blocks mouse SR-BI lipid uptake from DiI-HDL. AID 488896. ldlA[mSR-BI] CHO cells, DiI-HDL uptake fluorescence, 3 h. inhibition, % at 12.5 µM. Q61009. actives 0.96% (n = 320,000);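 active means mean replicate inhibition of at least 70% and a set share of replicates each scoring 70 or more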;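 further: 0% = median of neutral control wells and 100% = median of positive control wells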
SMARCA2 act: increases SMARCA2 function in MMTV reporter cells; MG213 cells, MMTV-luciferase reporter, dexamethasone, overnight; activation, % at 9.1 µM; actives 1% (n = 370,000); in the data active means activation above about 7.8%;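 further: 0% = vehicle wells and 100% = reference activator wells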
AHR activator: activates the human aryl hydrocarbon receptor; AHR-responsive luciferase reporter cells, luminescence; actives 2.5% (n = 320,000); activation, % at 5 µM; P35869; AID 2796; in the data active means activation above about 47%;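 further: 0% = vehicle wells and 100% = reference agonist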
Target sequence (P35869 whole entry, looked up): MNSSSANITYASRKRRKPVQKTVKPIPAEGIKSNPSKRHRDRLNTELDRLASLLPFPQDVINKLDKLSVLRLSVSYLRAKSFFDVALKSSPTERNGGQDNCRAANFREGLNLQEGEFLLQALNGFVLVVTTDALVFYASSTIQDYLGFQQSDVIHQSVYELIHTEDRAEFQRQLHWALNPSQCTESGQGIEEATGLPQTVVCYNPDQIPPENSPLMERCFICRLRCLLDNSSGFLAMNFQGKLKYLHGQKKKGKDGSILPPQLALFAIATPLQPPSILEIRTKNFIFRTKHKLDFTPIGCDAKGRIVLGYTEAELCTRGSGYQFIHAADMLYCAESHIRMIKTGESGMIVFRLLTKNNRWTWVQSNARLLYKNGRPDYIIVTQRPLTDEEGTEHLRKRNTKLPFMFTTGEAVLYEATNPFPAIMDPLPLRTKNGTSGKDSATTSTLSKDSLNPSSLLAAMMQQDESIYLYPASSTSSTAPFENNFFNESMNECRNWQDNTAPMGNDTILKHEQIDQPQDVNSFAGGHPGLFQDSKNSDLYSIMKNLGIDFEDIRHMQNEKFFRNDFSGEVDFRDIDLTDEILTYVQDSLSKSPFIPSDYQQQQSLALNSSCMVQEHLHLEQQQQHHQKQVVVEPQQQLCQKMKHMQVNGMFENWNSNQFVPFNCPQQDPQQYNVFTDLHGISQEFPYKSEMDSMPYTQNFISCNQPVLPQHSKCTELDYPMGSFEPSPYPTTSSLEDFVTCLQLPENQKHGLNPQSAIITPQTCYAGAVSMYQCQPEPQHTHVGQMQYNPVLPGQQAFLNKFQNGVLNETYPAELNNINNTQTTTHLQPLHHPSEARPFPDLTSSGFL
Lipid droplet: hepatic lipid droplet formation modulation | AML12 mouse hepatocytes, oleate lipid droplets, BODIPY imaging | inhibition, % at 6.5 µM | actives 0.4% (n = 240,000);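 active means lipid droplet intensity inhibited by at least 50%, with more than 500 cells counted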
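Technique: fluorescence imaging, 20x objective, two fields per well / Assay system: AML12 hepatocytes (mouse) / Measure: % inhibition of lipid droplet signal / Doses: 6.5 µM single-point dosing / Incubation: overnight exposure / Reagent: 100 µM oleic acid challenge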
* hit, by the source's call; u = inconclusive; x = no result shown. A selection: hits, their analogues and other compounds. The true share with any hit is near 4.3%.

SMILES | Yeast superoxide | SR-BI uptake up | SR-BI HDL uptake | SMARCA2 act | AHR activator | Lipid droplet
C[C@H]1CN(S(=O)(=O)C(C)(C)C)[C@@H](CCO)/C1=C\CCO | x | x | x | -5 | x | x
O=C(c1ccccc1)n1ccc2ccccc21 | 104 | -25 | 25 | 3 | 62* | x
CC(=O)c1c(-c2ccc(C)cc2)nc2c3ccccc3ccn12 | 103 | -51 | 51 | -1 | 59* | 5
CCOc1ccccc1-c1nc(C(N)=O)c2[nH]c(=O)n(-c3cccc(C)c3)c2n1 | 108 | 10 | -10 | -2 | 64* | x
CCC(CC)NC(=O)CO/N=C/c1ccc(Cl)cc1Cl | 103 | 5 | -5 | 7.9* | 2 | 1
COc1ccccc1C(=O)Nc1nnc(-c2ccc3c(c2)CCCC3)o1 | 109 | -13 | 11 | -1 | 52* | x
CCOc1ccccc1NC(=O)C(CC(C)C)NC(=O)C1CCCCC1 (configuration not stated) | 102 | -49 | 49 | 1 | 8 | 0
Oc1ccc2ccccc2c1C1Nc2cccc3cccc(c23)N1 | 93 | -35 | 35 | x | 21 | 1
Cn1cc(/C=C/c2cc[n+](C)cc2)c2cc(Cl)ccc21 | 104 | 1 | -1 | -4 | 47* | 16
Cc1cc(C)c(S(=O)(=O)c2ccc(Cl)cc2)c(=O)[nH]1 | 112 | 16 | -16 | -1 | 2 | x
COc1ccc(S(=O)(=O)N2CCN(C(=O)c3cc(-c4ccc(C)cc4)n[nH]3)CC2)cc1 | 148 | -11 | 11 | -3 | 2 | -5
CC(=O)OCC(=O)N1CCN(C(=O)C(=O)c2cccc(C(F)(F)F)c2)CC1 | x | x | x | -5 | x | x
CCOC(=O)c1sc(NNC(=O)c2ccc(C)cc2)nc1C | 85 | 1 | -1 | -1 | 10 | 1
Cc1ccc(Cn2c(SCC(=O)NCC3CCCO3)nc3ccsc3c2=O)cc1 (configuration not stated) | 109 | 60* | -60 | -3 | 1 | 3
O=C(/C=C/Nc1ccc(F)cc1Br)c1ccccc1 | 95 | x | x | -2 | 51* | -3
Cc1cc(C(=O)CSc2nnnn2C)c(C)n1Cc1ccco1 | 110 | x | x | 4 | 9 | -12
COc1ccc2[nH]cc(C(=O)NCCc3ccccc3)c(=O)c2c1 | 102 | -10 | 10 | 3 | 74* | 0
O=C(COC(=O)c1cccnc1Cl)c1ccc2c(c1)OCCO2 | 99 | -16 | 16 | 2 | -1 | -13
N#Cc1cccc(NC(=O)OCCN2C(=O)CCC23CCC(c2ccc(Cl)cc2)CC3)c1 (configuration not stated) | x | x | x | -5 | x | x
COc1cc2ccccc2cc1C(=O)NCc1ccncc1 | 99 | -35 | 35 | -2 | 50* | -2
COc1ccc2[nH]c(=O)c3c(c2c1)OC(C)(C)C=C3 | 100 | 18 | -15 | -5 | 18 | x
Cc1ccc(Cl)cc1Nc1nc(-c2sc(NC(=O)C(C)(C)C)nc2C)cs1 | 103 | -58 | 58 | -2 | 13 | x
Cc1cccc(C)c1-n1c(C)cc(/C=N/NC(=O)CSc2ncccn2)c1C | 104 | -18 | 18 | 0 | -1 | -116
CCN(CC)C(=O)CC[C@H]1CC[C@]2(CCCN(C(=O)c3ccco3)C2)O1 | x | x | x | -3 | x | x
O=C(Nc1ccc(Cl)c(Cl)c1)c1csc(-c2ccccc2)n1 | 106 | 26 | -26 | -4 | 74* | 4
SMILES | Yeast superoxide | SR-BI uptake up | SR-BI HDL uptake | SMARCA2 act | AHR activator | Lipid droplet
CCc1sc(C(=O)Nc2ccc3c(c2)OCO3)cc1C | 110 | -54 | 54 | 1 | 10 | x
COC(=O)[C@]12C[C@H](CC(=O)N3CCN(C(=O)c4ccco4)CC3)C(=O)N(CCC3=CCCCC3)C1=C[C@H](C(C)(C)C)O[C@@H]2C | x | x | x | -3 | x | x
C#CCNC(=O)C1=C[C@@H](c2cn(C(C)=O)c3ccccc23)C[C@@H](OCCCCO)O1 | 110 | -6 | 6 | -1 | 65* | 2
S=C(Nc1ccccn1)Nc1ccccc1Cl | 111 | 3 | -3 | -1 | 68* | -26
CCN(CC)C(=O)c1ccc2nc3ccccc3nc2c1 | 37* | 8 | -8 | 3 | 38 | -2
CC(=O)Nc1ccc(NC(=O)CSc2ccc(-c3cccnc3)nn2)cc1 | 110 | 10 | -10 | -1 | 4 | 0
N#C/C(=C(/O)C(Cl)(Cl)Cl)c1nc2ccccc2[nH]1 | 117 | x | x | -7 | 53* | 6
Cc1cc(NC(=O)CSC2=Nc3ccccc3C3=NC(Cc4ccccc4)C(=O)N23)n[nH]1 (configuration not stated) | 90 | -9 | 9 | -4 | 15 | -1
O=C(C1CCC1)N1CCc2cc(S(=O)(=O)N3CCN(c4ccccc4F)CC3)ccc21 | x | x | x | 0 | x | x
COc1ccc(OC)c(NC(=O)c2[nH]c(C)c(C(C)=O)c2C)c1 | 92 | -71 | u | 4 | 75* | x
COC(=O)c1cc(NC(=O)NC2CCCCN(Cc3ccc(Cl)cc3)C2=O)cc(C(=O)OC)c1 (configuration not stated) | x | x | x | 5 | x | x
COc1ccc(CN2C(=O)[C@]3(NCCc4c3[nH]c3ccc(OC)cc43)c3cc(Br)ccc32)cc1 | x | x | x | -2 | x | x
CCN=C1NC(CCc2ccccc2)C(C(=O)OC)=C(C)N1Cc1ccccc1C(F)(F)F (configuration not stated) | x | x | x | -1 | x | x
Cn1c(=O)n(CCOc2ccccc2Cl)c2ccccc21 | 96 | 22 | -22 | 5 | 59* | x
COC(=O)COc1cc(Br)c(/C=C2/SC(=O)N(CC(=O)N3CCCC3)C2=O)cc1OC | 98 | -82 | 82* | -2 | 7 | x
CCCCNc1c(-c2ccc(-c3ccc(C(C)=O)cc3)c(OC)c2)nc2cc(C)ccn12 | 114 | -72 | 72* | 1 | -1 | x
O=[N+]([O-])c1cc(Cl)ccc1N1CCCC1 | 94 | 9 | -9 | -3 | 12 | 6
COc1cccc2[nH]c3c(N4CCC(C)CC4)ncnc3c12 | 99 | -8 | 8 | 0 | 60* | x
Cc1c(NC(=O)c2cc(-c3ccc(F)cc3)nc3ccccc23)c(=O)n(-c2ccccc2)n1C | 84 | -86 | 86* | -3 | -2 | x
CCCC(=O)Nc1nc2ccc(NC(=O)c3ccccc3F)cc2s1 | 103 | -47 | 47 | 2 | 62* | 4
CCN(CC)Cc1c(NC(=O)c2ccccc2)sc(C)c1C | 89 | -6 | 6 | 3 | 65* | -2
CCN(CC)c1ccc(NC(=O)/C=C/c2cc(Br)ccc2OC)cc1 | 116 | -80 | 80* | 0 | 55* | x
Cc1onc(-c2c(F)cccc2Cl)c1C(=O)Nc1nc2ccccc2[nH]1 | 91 | -39 | 39 | 0 | 48* | -1
